Calls of active or inactive are those of the source. The calls are words filed in the database; no cut-off is given here.
What was measured:
[1] = target: Transient receptor potential cation channel subfamily V member 4 (Mus musculus, UniProt Q9EPK8, W586A); assay: Activation of mouse TRPV4 W586A mutant expressed in HEK293 cells assessed as increase in intracellular calcium concentration; type: cell-based
Outline: (§1)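 mTRPV4 (wild type or the Y556A, S557A or W586A TM3-4 mutant) in pCAGGS/Ires-GFP was transiently transfected into HEK293 cells and incubated overnight. GFP-positive cells on poly-L-lysine coverslips were loaded with 4 µM Fura-2 AM for 30 min at 37 °C and perfused with Krebs solution (1.5 mM CaCl2, pH 7.4). The 340/380 nm ratio (510 nm emission) gave ∆Fura-2 ratio. EC50 came from a Hill fit, >15 cells, three transfections.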

[2] = target: Transient receptor potential cation channel subfamily V member 4 (Mus musculus) (UniProt Q9EPK8); assay: Activation of mouse wild type TRPV4 expressed in HEK293 cells assessed as increase in intracellular calcium concentration at 1 uM in presence of TRP antagonist ruthenium red; type: functional, cell-based
Transient receptor potential cation channel subfamily V member 4 (Mus musculus), sequence (Q9EPK8 whole entry, the tested form may be a part): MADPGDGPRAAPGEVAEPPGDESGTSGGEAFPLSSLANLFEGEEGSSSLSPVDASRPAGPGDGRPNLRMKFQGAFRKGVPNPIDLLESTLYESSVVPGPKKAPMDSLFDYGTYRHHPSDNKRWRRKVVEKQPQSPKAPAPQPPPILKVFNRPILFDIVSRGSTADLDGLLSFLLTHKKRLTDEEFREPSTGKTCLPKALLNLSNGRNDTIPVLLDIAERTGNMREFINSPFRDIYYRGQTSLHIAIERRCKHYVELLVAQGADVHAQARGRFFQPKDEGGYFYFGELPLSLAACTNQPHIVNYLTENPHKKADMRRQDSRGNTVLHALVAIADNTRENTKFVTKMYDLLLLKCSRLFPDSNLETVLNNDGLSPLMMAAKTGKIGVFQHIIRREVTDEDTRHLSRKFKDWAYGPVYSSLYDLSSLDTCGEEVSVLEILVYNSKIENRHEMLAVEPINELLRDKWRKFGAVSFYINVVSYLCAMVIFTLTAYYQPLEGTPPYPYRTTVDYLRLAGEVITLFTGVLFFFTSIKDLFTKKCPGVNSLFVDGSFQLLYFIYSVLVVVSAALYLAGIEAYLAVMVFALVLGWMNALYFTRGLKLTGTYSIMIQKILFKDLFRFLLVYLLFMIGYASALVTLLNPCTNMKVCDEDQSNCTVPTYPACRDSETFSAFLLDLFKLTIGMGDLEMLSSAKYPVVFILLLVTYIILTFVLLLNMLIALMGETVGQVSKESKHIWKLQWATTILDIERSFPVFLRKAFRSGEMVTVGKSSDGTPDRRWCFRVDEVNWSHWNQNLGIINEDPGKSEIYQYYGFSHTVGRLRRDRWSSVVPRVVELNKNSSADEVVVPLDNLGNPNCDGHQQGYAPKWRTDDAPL
Outline: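 Single-cell fura-2 imaging was done on GFP-positive HEK293 cells transiently expressing mTRPV4, perfused with Krebs buffer (1.5 mM CaCl2, pH 7.4). Agonist at 1 µM was applied in the bath, and ruthenium red 1 µM was added to the extracellular solution as indicated. The read-out was the 340/380 nm ratio change. Three independent experiments were run.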

[3] = target: Transient receptor potential cation channel subfamily V member 4 (Mus musculus, UniProt Q9EPK8, Y556A); assay: Activation of mouse TRPV4 Y556A mutant expressed in HEK293 cells assessed as increase in intracellular calcium concentration; type: cell-based; outline: as §1
Transient receptor potential cation channel subfamily V member 4 (Mus musculus, UniProt Q9EPK8, Y556A), sequence (Q9EPK8 whole entry Y556A): as the sequence (Q9EPK8 whole entry, the tested form may be a part) above, with Y556A counted along it

[4] = target: Transient receptor potential cation channel subfamily V member 4 (Mus musculus) (UniProt Q9EPK8); assay: (§2) Activation of mouse wild type TRPV4 expressed in HEK293 cells assessed as increase in intracellular calcium concentration; type: cell-based; outline: as §1
[5] = target: Transient receptor potential cation channel subfamily V member 4 (Mus musculus, UniProt Q9EPK8); assay: as §2; type: cell-based; outline: as §1
Transient receptor potential cation channel subfamily V member 4 (Mus musculus, UniProt Q9EPK8), sequence (Q9EPK8 whole entry): as the sequence (Q9EPK8 whole entry, the tested form may be a part) above

[6] = target: Transient receptor potential cation channel subfamily V member 4 (Mus musculus, UniProt Q9EPK8, S557A); assay: Activation of mouse TRPV4 S557A mutant expressed in HEK293 cells assessed as increase in intracellular calcium concentration; type: cell-based; outline: as §1
Transient receptor potential cation channel subfamily V member 4 (Mus musculus, UniProt Q9EPK8, S557A), sequence (Q9EPK8 whole entry S557A): as the sequence (Q9EPK8 whole entry, the tested form may be a part) above, with S557A counted along it

[7] = target: Transient receptor potential cation channel subfamily V member 4 (Mus musculus) (UniProt Q9EPK8); assay: Activation of mouse wild type TRPV4 expressed in HEK293 cells assessed as outward-inward rectifying current density at 500 nM at a holding potential of 100 mV by whole cell patch-clamp assay in absence of calcium; type: cell-based
Outline: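 Whole-cell patch clamp was run on mTRPV4-transfected HEK293 cells using ramps from -100 to +100 mV. CaCl2 was omitted from both solutions. Bath (mM): 150 NaCl, 6 CsCl, 1 MgCl2, 10 glucose, 10 HEPES, pH 7.4. Pipette (mM): 20 CsCl, 100 aspartate, 1 MgCl2, 10 HEPES, 4 Na-ATP, 10 BAPTA, pH 7.4. Agonist was added to the bath. Five cells, >2 transfections.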

HEK293 [8] = assay: Effect on intracellular calcium level in non transfected HEK293 cells; type: functional, cell-based; settings: Homo sapiens
Outline: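 GFP-negative cells from the same coverslips as the mTRPV4-transfected HEK293 cells served as untransfected controls. Cells were loaded with 4 µM Fura-2 AM for 30 min at 37 °C and perfused with Krebs solution (pH 7.4). ∆Fura-2 ratio was taken as (Rt−Rt0)/Rt0 from 340/380 nm excitation, with background subtracted.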

[9] = target: Transient receptor potential cation channel subfamily V member 4 (Mus musculus) (UniProt Q9EPK8); assay: Activation of mouse wild type TRPV4 expressed in HEK293 cells assessed as outward-inward rectifying current density at 500 nM at a holding potential of 100 mV by whole cell patch-clamp assay in presence of calcium; type: cell-based
Outline: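 Whole-cell patch clamp was run on mTRPV4-transfected HEK293 cells using ramps from -100 to +100 mV. Bath (mM): 150 NaCl, 6 CsCl, 1 MgCl2, 5 CaCl2, 10 glucose, 10 HEPES, pH 7.4. Pipette (mM): 20 CsCl, 100 aspartate, 1 MgCl2, 10 HEPES, 4 Na-ATP, 10 BAPTA, free Ca2+ buffered to 200 nM, pH 7.4. Agonist was added to the bath. Five cells, >2 transfections.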

[10] = target: T1, Transient receptor potential cation channel subfamily V member 2 (Homo sapiens) (UniProt Q9Y5S1); assay: Activation of TRPV2 expressed in HEK293 cells assessed as increase in intracellular calcium concentration; type: cell-based
T1 sequence (whole entry): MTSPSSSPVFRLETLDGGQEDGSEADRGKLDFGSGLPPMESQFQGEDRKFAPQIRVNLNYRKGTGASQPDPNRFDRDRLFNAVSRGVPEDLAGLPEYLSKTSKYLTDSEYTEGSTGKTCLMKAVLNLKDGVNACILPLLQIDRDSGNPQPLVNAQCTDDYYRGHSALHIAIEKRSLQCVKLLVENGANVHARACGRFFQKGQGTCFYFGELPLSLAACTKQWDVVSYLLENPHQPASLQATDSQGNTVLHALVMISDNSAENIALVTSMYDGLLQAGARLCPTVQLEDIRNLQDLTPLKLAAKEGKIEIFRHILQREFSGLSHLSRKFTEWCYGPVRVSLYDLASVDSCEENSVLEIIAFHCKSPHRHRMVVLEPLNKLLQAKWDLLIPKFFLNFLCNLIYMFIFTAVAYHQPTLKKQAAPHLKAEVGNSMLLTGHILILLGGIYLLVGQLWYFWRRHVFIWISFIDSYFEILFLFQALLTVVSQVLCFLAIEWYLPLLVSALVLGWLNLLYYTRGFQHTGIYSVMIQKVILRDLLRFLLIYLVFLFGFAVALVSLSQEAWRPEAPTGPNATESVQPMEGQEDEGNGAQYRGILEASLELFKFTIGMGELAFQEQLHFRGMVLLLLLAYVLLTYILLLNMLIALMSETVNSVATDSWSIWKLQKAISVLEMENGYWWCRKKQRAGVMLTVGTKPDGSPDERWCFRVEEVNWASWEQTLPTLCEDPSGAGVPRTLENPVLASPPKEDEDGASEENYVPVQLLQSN
Outline: (§3)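 HEK293 cells grown in DMEM with 10% human serum at 37 °C/10% CO2 and transfected with the TRPV channel. Cells were loaded with 4 µM Fura-2 AM for 30 min at 37 °C and perfused with Krebs buffer (1.5 mM CaCl2, pH 7.4). Read-out is single-cell 340/380 nm fura-2 ratio imaging against nontransfected cells.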

[11] = target: Transient receptor potential cation channel subfamily V member 4 (Mus musculus) (UniProt Q9EPK8); assay: Activation of mouse wild type TRPV4 expressed in HEK293 cells assessed as increase in intracellular calcium concentration at 500 nM in presence of TRP antagonist ruthenium red
[12] = target: Transient receptor potential cation channel subfamily V member 4 (Mus musculus) (UniProt Q9EPK8); assay: Activation of mouse wild type TRPV4 expressed in HEK293 cells assessed as increase in intracellular calcium concentration at 500 nM
[13] = target: Transient receptor potential cation channel subfamily V member 4 (Mus musculus) (UniProt Q9EPK8); assay: Agonist activity at mouse wild type TRPV4 expressed in HEK293 cells assessed as increase in intracellular calcium measured by fura-2 fluorescence ratio; type: functional, cell-based
Outline: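 Mouse TRPV4 (pCAGGS/Ires-GFP) transiently transfected into HEK293 cells, incubated overnight, then seeded on poly-L-lysine coverslips. GFP-positive cells loaded with 4 µM Fura-2 AM for 30 min at 37 °C and perfused with Krebs (pH 7.4). ΔFura-2 ratio taken as (Rt−R0)/R0 at the maximal response. EC50 from a Hill fit over >15 cells from three transfections, mean ± SEM.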

HEK293 [14] = assay: Effect on intracellular calcium level in non transfected HEK293 cells at >10 uM; type: functional, cell-based; settings: Homo sapiens
Outline: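 GFP-negative (untransfected) HEK293 cells from the same coverslips were imaged by fura-2 ratio. Compound was applied at concentrations above 10 µM.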

[15] = target: Transient receptor potential cation channel subfamily V member 1 (Homo sapiens) (UniProt Q8NER1); assay: Activation of TRPV1 expressed in HEK293 cells assessed as increase in intracellular calcium concentration; type: cell-based; outline: as §3
Transient receptor potential cation channel subfamily V member 1 (Homo sapiens), sequence (Q8NER1 whole entry): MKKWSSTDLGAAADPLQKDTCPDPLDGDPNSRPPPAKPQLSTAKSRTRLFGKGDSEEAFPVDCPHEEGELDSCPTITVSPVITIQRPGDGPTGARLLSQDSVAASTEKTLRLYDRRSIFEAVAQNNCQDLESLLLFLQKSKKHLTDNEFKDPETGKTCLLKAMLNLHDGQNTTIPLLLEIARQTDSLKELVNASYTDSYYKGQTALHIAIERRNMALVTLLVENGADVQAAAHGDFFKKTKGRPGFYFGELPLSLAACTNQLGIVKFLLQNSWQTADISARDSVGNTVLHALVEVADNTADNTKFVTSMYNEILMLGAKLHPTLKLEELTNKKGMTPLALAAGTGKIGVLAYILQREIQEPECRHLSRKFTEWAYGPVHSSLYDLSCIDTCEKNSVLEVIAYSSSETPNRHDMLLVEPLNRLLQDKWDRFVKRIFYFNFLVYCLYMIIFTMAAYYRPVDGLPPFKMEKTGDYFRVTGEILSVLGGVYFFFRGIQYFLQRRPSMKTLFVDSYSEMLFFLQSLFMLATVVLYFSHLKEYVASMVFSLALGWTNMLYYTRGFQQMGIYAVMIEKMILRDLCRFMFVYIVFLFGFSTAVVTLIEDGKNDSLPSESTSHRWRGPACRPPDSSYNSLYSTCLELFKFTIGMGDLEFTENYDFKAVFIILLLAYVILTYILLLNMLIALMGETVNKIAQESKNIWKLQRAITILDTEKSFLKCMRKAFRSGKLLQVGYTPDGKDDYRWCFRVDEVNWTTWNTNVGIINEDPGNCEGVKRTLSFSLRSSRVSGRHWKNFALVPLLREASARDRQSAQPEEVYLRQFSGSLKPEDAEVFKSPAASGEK

[16] = target: T2, Transient receptor potential cation channel subfamily V member 3 (Homo sapiens) (UniProt Q8NET8); assay: Activation of TRPV3 expressed in HEK293 cells assessed as increase in intracellular calcium concentration; type: cell-based; outline: as §3
T2 sequence (whole entry): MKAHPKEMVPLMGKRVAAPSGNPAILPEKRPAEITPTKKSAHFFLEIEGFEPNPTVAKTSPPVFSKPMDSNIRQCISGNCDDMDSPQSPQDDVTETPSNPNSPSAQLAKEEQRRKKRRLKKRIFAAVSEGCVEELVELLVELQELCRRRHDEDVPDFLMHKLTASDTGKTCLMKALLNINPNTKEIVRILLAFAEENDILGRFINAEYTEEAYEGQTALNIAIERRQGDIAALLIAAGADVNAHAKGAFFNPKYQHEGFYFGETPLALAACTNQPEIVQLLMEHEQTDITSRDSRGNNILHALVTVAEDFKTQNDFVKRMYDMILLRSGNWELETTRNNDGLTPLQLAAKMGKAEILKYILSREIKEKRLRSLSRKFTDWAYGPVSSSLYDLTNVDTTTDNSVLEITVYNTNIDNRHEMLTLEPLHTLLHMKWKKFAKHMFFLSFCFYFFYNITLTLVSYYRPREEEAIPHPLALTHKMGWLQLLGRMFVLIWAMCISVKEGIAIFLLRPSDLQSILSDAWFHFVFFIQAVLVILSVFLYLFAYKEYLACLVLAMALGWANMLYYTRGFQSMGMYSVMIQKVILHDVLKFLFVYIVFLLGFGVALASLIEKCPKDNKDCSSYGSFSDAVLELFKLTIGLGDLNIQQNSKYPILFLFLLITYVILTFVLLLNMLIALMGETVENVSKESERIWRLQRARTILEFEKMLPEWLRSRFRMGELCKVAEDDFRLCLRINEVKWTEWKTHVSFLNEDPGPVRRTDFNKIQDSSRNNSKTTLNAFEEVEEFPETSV

[17] = target: Transient receptor potential cation channel subfamily V member 4 (Mus musculus) (UniProt Q9EPK8); assay: Activation of mouse wild type TRPV4 expressed in HEK293 cells assessed as increase in intracellular calcium concentration at 0.1 uM; type: cell-based
[18] = tested on: Transient receptor potential cation channel subfamily V member 4 (Mus musculus), Q9EPK8 [Y556A]; assay: Agonist activity at mouse TRPV4 Y556A mutant expressed in HEK293 cells assessed as increase in intracellular calcium measured by fura-2 fluorescence ratio; type: functional, cell-based
Transient receptor potential cation channel subfamily V member 4 (Mus musculus), Q9EPK8 [Y556A], sequence (Q9EPK8 whole entry Y556A): as the sequence (Q9EPK8 whole entry, the tested form may be a part) above, with Y556A counted along it
Outline: (§4)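 HEK293 cells transiently transfected with W586A or Y556A mouse TRPV4 mutants alongside wild type. Dose-response by single-cell fura-2 Ca2+ imaging, read as ΔFura-2 ratio. More than 15 cells per point from three independent transfections. Hill fit used, significance set at p < 0.05.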

[19] = tested on: Transient receptor potential cation channel subfamily V member 4 (Mus musculus), Q9EPK8 [W586A]; assay: Agonist activity at mouse TRPV4 W586A mutant expressed in HEK293 cells assessed as increase in intracellular calcium measured by fura-2 fluorescence ratio; type: functional, cell-based; outline: as §4
Transient receptor potential cation channel subfamily V member 4 (Mus musculus), Q9EPK8 [W586A], sequence (Q9EPK8 whole entry W586A): as the sequence (Q9EPK8 whole entry, the tested form may be a part) above, with W586A counted along it

Transient receptor potential cation channel subfamily V member 4 (Mus musculus, UniProt Q9EPK8, W586A), sequence (Q9EPK8 whole entry W586A, the tested form may be a part): as the sequence (Q9EPK8 whole entry, the tested form may be a part) above, with W586A counted along it

SMILES | EC50 [1] | EC50 [3] | EC50 [5] | EC50 [6] | Activity [7] | Activity [9] | other results
CCCCCC(=O)O[C@@H]1[C@@H](C)[C@@]2(O)[C@@H](C=C(CO)C[C@@]3(O)C(=O)C(C)=C[C@@H]23)[C@@H]2C(C)(C)[C@]12OC(=O)CCCCC | 2840 nM | 2790 nM | 70 nM | 360 nM | 806 | 354 | Activity [2]: inactive; Activity [4]: Dose-dependent effect; Activity (HEK293 [8]): inactive
CCCCCCCCCCCCCC(=O)O[C@@H]1[C@@H](C)[C@@]2(O)[C@@H](C=C(CO)C[C@@]3(O)C(=O)C(C)=C[C@@H]23)[C@@H]2C(C)(C)[C@]12OC(=O)CCCCCCCCCCCCC | – | – | 2830 nM | – | – | – | –
CCCCCCCCC(=O)O[C@@H]1[C@@H](C)[C@@]2(O)[C@@H](C=C(CO)C[C@@]3(O)C(=O)C(C)=C[C@@H]23)[C@@H]2C(C)(C)[C@]12OC(=O)CCCCCCCC | – | – | > 50000 nM | – | – | – | –
CCCCCCCCCC(=O)O[C@@H]1[C@@H](C)[C@]2(O)[C@@H]3C4C([C@H]2[C@@H]2C(C)(C)[C@]12OC(=O)CCCCCCCCC)C1(CO)C[C@H]3C(=O)C41C (stereo partly drawn) | 3640 nM | 9360 nM | 175 nM | 240 nM | 635 | 505 | Activity [10]: inactive; Activity [11]: inactive; Activity [12]: Active; Activity [13]: Active; Activity (HEK293 [14]): Active; Activity [15]: inactive; Activity [16]: inactive; Activity [17]: Active; Activity [18]: Active; Activity [19]: Active
CC(=O)O[C@@H]1[C@@H](C)[C@@]2(O)[C@@H](C=C(CO)C[C@@]3(O)C(=O)C(C)=C[C@@H]23)[C@@H]2C(C)(C)[C@]12OC(C)=O | – | – | > 50000 nM | – | – | – | –

Source: ChEMBL document CHEMBL1138474, “Modulation of the transient receptor potential vanilloid channel TRPV4 by 4alpha-phorbol esters: a structure-activity study” (J Med Chem, 2009)
